Results: ChEMBL document CHEMBL1122285, “New myocardial imaging agents: stabilization of radioiodine as a terminal vinyl iodide moiety on tellurium fatty acids” (J Med Chem, 1983)
“And” between values parts separate entries of the source, which are not always exact repeats. Equal values may be shown once.

What was measured:
[1] = system: Rattus norvegicus; test: Tested for distribution of radioactivity iodine 125 in heart of rat after 3 days intravenous administration; format: ADME, organism-based; settings: in vivo, 72 h
Outline: (§1)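 Fischer 344 rats, four per time point, under ether anaesthesia. Each received ~8.6 μCi of 125I-labelled fatty acid (sp act ~20 mCi/mmol) by lateral tail vein in 0.5 mL 6% bovine serum albumin with 10% final ethanol, filtered before injection. Percent injected dose/g was calculated against injectate standards and reported as mean (range). Thyroid weight was taken as body weight × 7.5 mg/100 g.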

[2] = system: Rattus norvegicus; test: Tested for distribution of radioactivity iodine 125 in heart of rat after 30 min of intravenous administration (value in parentheses indicates range); format: ADME, organism-based; settings: in vivo, 0.5 h; outline: as §1
[3] = system: Rattus norvegicus; test: Tested for distribution of radioactivity iodine 125 in heart of rat after 4 hours of intravenous administration; format: ADME, organism-based; settings: in vivo; outline: as §1
[4] = system: Rattus norvegicus; test: Tested for distribution of radioactivity iodine 125 in heart of rat after 60 min of intravenous administration; format: ADME, organism-based; settings: in vivo, 1 h; outline: as §1
[5] = system: Rattus norvegicus; test: Tested for distribution of radioactivity of iodine 125 in blood of rat after 2 hour of intravenous administration; format: ADME, organism-based; settings: in vivo; outline: as §1
[6] = system: Rattus norvegicus; test: Tested for distribution of radioactivity of iodine 125 in blood of rat after 30 min of intravenous administration; format: ADME, organism-based; settings: in vivo, 0.5 h; outline: as §1
[7] = system: Rattus norvegicus; test: Tested for distribution of radioactivity of iodine 125 in blood of rat after 3 days of intravenous administration; format: ADME, organism-based; settings: in vivo, 72 h; outline: as §1
[8] = system: Rattus norvegicus; test: Tested for distribution of radioactivity of iodine 125 in blood of rat after 4 hours of intravenous administration; format: ADME, organism-based; settings: in vivo; outline: as §1
[9] = system: Rattus norvegicus; test: Tested for distribution of radioactivity of iodine 125 in blood of rat after 5 min of intravenous administration; format: ADME, organism-based; settings: in vivo; outline: as §1
[10] = system: Rattus norvegicus; test: Tested for distribution of radioactivity of iodine 125 in blood of rat after 60 min of intravenous administration; format: ADME, organism-based; settings: in vivo, 1 h; outline: as §1
[11] = system: Rattus norvegicus; test: Tested for distribution of radioactivity of iodine 125 in heart of rat after 5 min of intravenous administration; format: ADME, organism-based; settings: in vivo; outline: as §1
[12] = system: Rattus norvegicus; test: Tested for distribution of radioactivity of iodine 125 in kidney of rat after 2 hours of intravenous administration; format: ADME, organism-based; settings: in vivo; outline: as §1
[13] = system: Rattus norvegicus; test: Tested for distribution of radioactivity of iodine 125 in kidney of rat after 3 days of intravenous administration; format: ADME, organism-based; settings: in vivo, 72 h; outline: as §1
[14] = system: Rattus norvegicus; test: Tested for distribution of radioactivity of iodine 125 in kidney of rat after 30 min of intravenous administration; format: ADME, organism-based; settings: in vivo, 0.5 h; outline: as §1
[15] = system: Rattus norvegicus; test: Tested for distribution of radioactivity of iodine 125 in kidney of rat after 4 hours of intravenous administration; format: ADME, organism-based; settings: in vivo; outline: as §1
[16] = system: Rattus norvegicus; test: Tested for distribution of radioactivity of iodine 125 in kidney of rat after 5 min of intravenous administration; format: ADME, organism-based; settings: in vivo; outline: as §1
[17] = system: Rattus norvegicus; test: Tested for distribution of radioactivity of iodine 125 in liver of rat after 2 hr of intravenous administration; format: ADME, organism-based; settings: in vivo; outline: as §1
[18] = system: Rattus norvegicus; test: Tested for distribution of radioactivity of iodine 125 in liver of rat after 30 min of intravenous administration; format: ADME, organism-based; settings: in vivo, 0.5 h; outline: as §1
[19] = system: Rattus norvegicus; test: Tested for distribution of radioactivity of iodine 125 in liver of rat after 3 days of intravenous administration; format: ADME, organism-based; settings: in vivo, 72 h; outline: as §1
[20] = system: Rattus norvegicus; test: Tested for distribution of radioactivity of iodine 125 in liver of rat after 5 min of intravenous administration; format: ADME, organism-based; settings: in vivo; outline: as §1
[21] = system: Rattus norvegicus; test: Tested for distribution of radioactivity of iodine 125 in liver of rat after 60 min of intravenous administration; format: ADME, organism-based; settings: in vivo, 1 h; outline: as §1
[22] = system: Rattus norvegicus; test: Tested for distribution of radioactivity of iodine 125 in thyroid of rat after 30 min of intravenous administration; format: ADME, organism-based, Thyroid gland; settings: in vivo, 0.5 h; outline: as §1
[23] = system: Rattus norvegicus; test: Tested for distribution of radioactivity of iodine 125 in thyroid of rat after 5 min of intravenous administration; format: ADME, organism-based, Thyroid gland; settings: in vivo; outline: as §1
[24] = system: Rattus norvegicus; test: Tested for distribution of radioactivity of iodine 125 in thyroid of rat after 60 min of intravenous administration; format: ADME, organism-based, Thyroid gland; settings: in vivo, 1 h; outline: as §1
[25] = system: Rattus norvegicus; test: Tested for distribution of radioactivity of tellurium-123 in blood of rat after 30 min of intravenous administration; format: ADME, organism-based; settings: in vivo, 0.5 h
Outline: (§2)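 123mTe-labelled fatty acid (sp act ~20 mCi/mmol), ~6.8–8.4 μCi per rat, was given by lateral tail vein in 0.5 mL 6% BSA with 10% final ethanol to ether-anaesthetised Fischer 344 rats, four per time point. Tissue activity is expressed as mean % injected dose/g (range) against injectate standards.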

[26] = system: Rattus norvegicus; test: Tested for distribution of radioactivity of tellurium-123 in blood of rat after 5 min of intravenous administration; format: ADME, organism-based; settings: in vivo; outline: as §2
[27] = system: Rattus norvegicus; test: Tested for distribution of radioactivity of tellurium-123 in blood of rat after 60 min of intravenous administration; format: ADME, organism-based; settings: in vivo, 1 h; outline: as §2
[28] = system: Rattus norvegicus; test: Tested for distribution of radioactivity of tellurium-123 in heart of rat after 5 min of intravenous administration; format: ADME, organism-based; settings: in vivo; outline: as §2
[29] = system: Rattus norvegicus; test: Tested for distribution of radioactivity of tellurium-123 in heart of rat after 60 min of intravenous administration; format: ADME, organism-based; settings: in vivo, 1 h; outline: as §2
[30] = system: Rattus norvegicus; test: Tested for distribution of radioactivity of tellurium-123 in kidney of rat after 30 min of intravenous administration; format: ADME, organism-based; settings: in vivo, 0.5 h; outline: as §2
[31] = system: Rattus norvegicus; test: Tested for distribution of radioactivity of tellurium-123 in kidney of rat after 5 min of intravenous administration; format: ADME, organism-based; settings: in vivo; outline: as §2
[32] = system: Rattus norvegicus; test: Tested for distribution of radioactivity of tellurium-123 in kidney of rat after 60 min of intravenous administration; format: ADME, organism-based; settings: in vivo, 1 h; outline: as §2
[33] = system: Rattus norvegicus; test: Tested for distribution of radioactivity of tellurium-123 in liver of rat after 30 min of intravenous administration; format: ADME, organism-based; settings: in vivo, 0.5 h; outline: as §2
[34] = system: Rattus norvegicus; test: Tested for distribution of radioactivity of tellurium-123 in liver of rat after 5 min of intravenous administration; format: ADME, organism-based; settings: in vivo; outline: as §2
[35] = system: Rattus norvegicus; test: Tested for distribution of radioactivity of tellurium-123 in liver of rat after 60 min of intravenous administration; format: ADME, organism-based; settings: in vivo, 1 h; outline: as §2
[36] = system: Rattus norvegicus; test: Tested for distribution of radioactivity of tellurium-123 in lungs of rat after 30 min of intravenous administration; format: ADME, organism-based, Lung; settings: in vivo, 0.5 h; outline: as §2
[37] = system: Rattus norvegicus; test: Tested for distribution of radioactivity of tellurium-123 in lungs of rat after 5 min of intravenous administration; format: ADME, organism-based, Lung; settings: in vivo; outline: as §2
[38] = system: Rattus norvegicus; test: Tested for distribution of radioactivity of tellurium-123 in lungs of rat after 60 min of intravenous administration; format: ADME, organism-based, Lung; settings: in vivo, 1 h; outline: as §2
[39] = system: Rattus norvegicus; test: Tested for distribution of radioactivity of iodine 125 in lungs of rat after 2 hours of intravenous administration; format: ADME, organism-based, Lung; settings: in vivo; outline: as §1
[40] = system: Rattus norvegicus; test: Tested for distribution of radioactivity of iodine 125 in lungs of rat after 30 min of intravenous administration; format: ADME, organism-based, Lung; settings: in vivo, 0.5 h; outline: as §1
[41] = system: Rattus norvegicus; test: Tested for distribution of radioactivity of iodine 125 in lungs of rat after 3 days of intravenous administration; format: ADME, organism-based, Lung; settings: in vivo, 72 h; outline: as §1
[42] = system: Rattus norvegicus; test: Tested for distribution of radioactivity of iodine 125 in lungs of rat after 5 min of intravenous administration; format: ADME, organism-based, Lung; settings: in vivo; outline: as §1
[43] = system: Rattus norvegicus; test: Tested for distribution of radioactivity of iodine 125 in lungs of rat after 60 min of intravenous administration; format: ADME, organism-based, Lung; settings: in vivo, 1 h; outline: as §1
[44] = system: Rattus norvegicus; test: Tested for distribution of radioactivity of iodine 125 in liver of rat after 4 hr of intravenous administration; format: ADME, organism-based; settings: in vivo; outline: as §1
[45] = system: Rattus norvegicus; test: Tested for distribution of radioactivity of tellurium-123 in heart of rat after 30 min of intravenous administration; format: ADME, organism-based; settings: in vivo, 0.5 h; outline: as §2
[46] = system: Rattus norvegicus; test: Tested for distribution of radioactivity in heart of rat after 2 hours of intravenous administration; format: ADME, organism-based; settings: in vivo; outline: as §1
[47] = Tested for distribution of radioactivity of iodine 125 in kidney of rat after 60 min of intravenous administration; format: ADME; settings: in vivo, 1 h; outline: as §1

What does the source list for `O=C(O)CCCCCCCCCCC[Te]CCC/C=C\I`?
Injected dose/g [1]: 0.09%; Injected dose/g [2]: 1.52%; Injected dose/g [3]: 0.76%; Injected dose/g [4]: 1.81%; Injected dose/g [5]: 0.68%; Injected dose/g [6]: 0.61%; Injected dose/g [7]: 0.03%; Injected dose/g [8]: 0.65%; Injected dose/g [9]: 0.15%; Injected dose/g [10]: 0.69%; Injected dose/g [11]: 1.46%; Injected dose/g [12]: 0.96%; Injected dose/g [13]: 0.08%; Injected dose/g [14]: 1.04%; Injected dose/g [15]: 0.93%; Injected dose/g [16]: 1.01%; Injected dose/g [17]: 2.45%; Injected dose/g [18]: 5.32%; Injected dose/g [19]: 0.09%; Injected dose/g [20]: 8.78%; Injected dose/g [21]: 4.39%; Injected dose/g [22]: 5.64%; Injected dose/g [23]: 1.62%; Injected dose/g [24]: 13.41%; Injected dose/g [25]: 0.84%; Injected dose/g [26]: 0.32% and 0.25%; Injected dose/g [27]: 0.95%; Injected dose/g [28]: 2.09%; Injected dose/g [29]: 1.92% and 0.83%; Injected dose/g [30]: 1.73% and 1.62%; Injected dose/g [31]: 1.46% and 1.54%; Injected dose/g [32]: 1.85%; Injected dose/g [33]: 5.53%; Injected dose/g [34]: 7.78% and 8.26%; Injected dose/g [35]: 4.49%; Injected dose/g [36]: 1.03%; Injected dose/g [37]: 0.91%; Injected dose/g [38]: 1% and 1.49%; Injected dose/g [39]: 0.81%; Injected dose/g [40]: 0.89%; Injected dose/g [41]: 0.1%; Injected dose/g [42]: 0.92%; Injected dose/g [43]: 1.02%; Injected dose/g [44]: 1.95%; Injected dose/g [45]: 1.98%; Injected dose/g [46]: 1.03%; Injected dose/g [47]: 1.15%
